Experimental data as given in ChEMBL document CHEMBL1143048, “Inhibition of monoamine oxidase B by selected benzimidazole and caffeine analogues” (Bioorg Med Chem, 2007).
Activity calls are given as the source filed them. The rule behind the calls is not given here.

Organism: Papio hamadryas
Test: Inhibition baboon liver mitochondrial MAOB upto 50 uM
Method in brief: (§1)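 Mitochondrial fraction from baboon liver was used as the enzyme source, without MAO-A inactivation. Incubations were run in 100 mM sodium phosphate, pH 7.4, with 0.15 mg protein/mL, MMTP at four levels (30–120 μM), three inhibitor levels, and 4% DMSO final, for 15 min at 37 °C. Reactions were stopped with perchloric acid. MMDP⁺ was read at 420 nm, and Lineweaver-Burk plots were constructed.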

For CCn1c(=O)c2c(nc3c4ccccc4ncn32)n(CC)c1=O, the Activity was “inactive”.

Target: not listed separately
Test: Inhibition baboon liver mitochondrial MAOB
Parameters: species or system Papio hamadryas
Method in brief: as §1

Compared with Cn1c(=O)c2c(nc(/C=C/c3cccs3)n2C)n(C)c1=O, Cn1c(=O)c2c(nc(/C=C/c3ccsc3)n2C)n(C)c1=O is 7.2-fold higher in Ki: 1.58 µM for the first, 11.3 µM for the second. The first binds more tightly here.

Compared with Cn1c(=O)c2c(nc(/C=C/c3ccco3)n2C)n(C)c1=O, Cn1c(=O)c2c(nc(/C=C/c3cccc(Br)c3)n2C)n(C)c1=O is 460-fold lower in Ki: 39.7 µM for the first, 0.086 µM for the second.

Compared with Cn1c(=O)c2c(nc(/C=C/c3cc(C(F)(F)F)cc(C(F)(F)F)c3)n2C)n(C)c1=O, Cn1c(=O)c2c(nc(/C=C/c3ccc(Cl)c(Cl)c3)n2C)n(C)c1=O is 6.6-fold lower in Ki: 0.239 µM for the first, 0.036 µM for the second.

Cc1ccc(/C=C/c2nc3ccccc3n2C)cc1 and Cn1c(/C=C/c2ccc(Br)cc2)nc2ccccc21 are within 1.5-fold of each other in Ki: 3.26 µM for the first, 2.54 µM for the second.

Going from Cn1c(/C=C/c2ccc(F)cc2)nc2ccccc21 to Cn1c(/C=C/c2ccc(Cl)cc2)nc2ccccc21, the Ki falls from 15 µM to 2.83 µM (5.3-fold). The second binds more tightly here.

First: Cn1c(/C=C/c2ccccc2)nc2ccccc21
Second: COc1ccc(/C=C/c2nc3ccccc3n2C)cc1
The Ki of the first is 3.2-fold higher: 18.7 µM for the first, 5.82 µM for the second.

Compared with Cc1nc2ccccc2[nH]1, Cn1cnc2ccccc21 is 1.7-fold higher in Ki: 1220 µM for the first, 2080 µM for the second.

Going from Cn1c(/C=C/c2ccc(C(F)(F)F)cc2)nc2ccccc21 to Cn1c(=O)c2c(nc3c4ccccc4ncn32)n(C)c1=O, the Ki rises from 0.43 µM to 39.9 µM (93-fold).
